The record followed here is ChEMBL document CHEMBL2086268, “Synthesis, radiolabeling and initial in vivo evaluation of [(11)C]KSM-01 for imaging PPAR-α receptors” (Bioorg Med Chem Lett, 2012).

Common to all, as to settings: in vivo, 1 h
The subject of data set [1] is Liver. Put plainly: Drug uptake in liver of MHC-PPARalpha overexpressing transgenic mouse at 170 uCi, iv after 60 mins by microPET imaging analysis. Type of data set: ADME, organism-based. The gist of the method:
(§1)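 Dynamic microPET scan over 0–60 min after intravenous injection of the 11C-labelled tracer. Transgenic mice had cardiac-ventricle PPAR-α protein about 15-fold above wild-type littermates. Data were analysed as standard uptake values (SUV).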

Data set [2] deals with Blood. Kind of data set: Drug uptake in blood of MHC-PPARalpha overexpressing transgenic mouse at 170 uCi, iv after 60 mins by post-PET gamma counting analysis. Type of data set: ADME, organism-based. The gist of the method:
(§2)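 Biodistribution done after PET: tissues were collected after the 0–60 min dynamic scan following intravenous injection of the 11C-labelled tracer. Transgenic mice with about 15-fold ventricular PPAR-α overexpression were used alongside wild-type littermate controls. Uptake was expressed as %ID/g.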

Data set [3] concerns Muscle tissue. Put plainly: Drug uptake in wild type mouse muscle at 170 uCi, iv after 60 mins by post-PET gamma counting analysis. Format: ADME, organism-based. The gist of the method:
as §2

The subject of data set [4] is Liver. Kind of data set: Drug uptake in wild type mouse liver at 170 uCi, iv after 60 mins by post-PET gamma counting analysis. Format: ADME, organism-based. The gist of the method:
as §2

Another data set has as its system Mus musculus. Kind of data set: Drug uptake in MHC-PPARalpha overexpressing transgenic mouse at 170 uCi, iv after 60 mins by microPET imaging analysis relative to wild type control. Format: ADME, organism-based. The gist of the method:
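Transgenic mice overexpressing PPAR-α in heart (ventricular PPAR-α protein about 15-fold above wild-type) and wild-type littermate controls. Dynamic microPET imaging over 0–60 min after intravenous injection of the carbon-11-labelled radiotracer. Radiochemical purity >98%. Cardiac accumulation was quantified as standard uptake values (SUV) and compared with wild-type animals.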

A short description of data set [5]: Drug uptake in cardiac tissue of MHC-PPARalpha overexpressing transgenic mouse at 170 uCi, iv after 60 mins by post-PET gamma counting analysis. Type of data set: ADME, organism-based, Heart. A digest of the protocol: as §2
In the next data set the test system is Heart. Put plainly: Drug uptake in heart of MHC-PPARalpha overexpressing transgenic mouse at 170 uCi, iv after 60 mins by microPET imaging analysis. Format: ADME, organism-based. The gist of the method: as §1
The nature of data set [6]: Drug uptake in wild type mouse cardiac tissue at 170 uCi, iv after 60 mins by post-PET gamma counting analysis. Format: ADME, organism-based, Heart. A digest of the protocol:
as §2

For data set [7], the system named is Lung. Kind of data set: Drug uptake in wild type mouse lungs at 170 uCi, iv after 60 mins by post-PET gamma counting analysis. Format: ADME, organism-based. The gist of the method: as §2
Data set [8] concerns Blood. Put plainly: Drug uptake in wild type mouse blood at 170 uCi, iv after 60 mins by post-PET gamma counting analysis. Format: ADME, organism-based. The gist of the method: as §2
For data set [9], the system named is Kidney. Kind of data set: Drug uptake in wild type mouse kidney at 170 uCi, iv after 60 mins by post-PET gamma counting analysis. Format: ADME, organism-based. A digest of the protocol:
as §2

Data set [10] concerns Lung. Kind of data set: Drug uptake in lungs of MHC-PPARalpha overexpressing transgenic mouse at 170 uCi, iv after 60 mins by post-PET gamma counting analysis. Format: ADME, organism-based. A digest of the protocol:
as §2

The test system of data set [11] is Muscle tissue. Kind of data set: Drug uptake in muscle of MHC-PPARalpha overexpressing transgenic mouse at 170 uCi, iv after 60 mins by post-PET gamma counting analysis. Type of data set: ADME, organism-based. The gist of the method: as §2
For data set [12], the system named is Spleen. Put plainly: Drug uptake in wild type mouse spleen at 170 uCi, iv after 60 mins by post-PET gamma counting analysis. Type of data set: ADME, organism-based. A digest of the protocol:
as §2

Data set [13] deals with Kidney. Kind of data set: Drug uptake in kidney of MHC-PPARalpha overexpressing transgenic mouse at 170 uCi, iv after 60 mins by post-PET gamma counting analysis. Format: ADME, organism-based. A digest of the protocol:
as §2

Data set [14] deals with Spleen. Put plainly: Drug uptake in spleen of MHC-PPARalpha overexpressing transgenic mouse at 170 uCi, iv after 60 mins by post-PET gamma counting analysis. Type of data set: ADME, organism-based. A digest of the protocol: as §2
The subject of data set [15] is Liver. Put plainly: Drug uptake in liver of MHC-PPARalpha overexpressing transgenic mouse at 170 uCi, iv after 60 mins by post-PET gamma counting analysis. Type of data set: ADME, organism-based. The gist of the method:
as §2

As to `CC(C)(Sc1ccc(CCN(CCCCC2CCCCC2)C(=O)Nc2ccc(O[11CH3])cc2)cc1)C(=O)O`, the Drug uptake entry with Liver [1] is reported as “Active”; in the data set with Blood [2] it was 0.42 % ID/g; in the data set on Muscle tissue [3], 0.35 % ID/g; with Liver [4] it was 60.69 % ID/g; in [5], 1.09 % ID/g; in the data set with Heart it was “Active”. Moreover, the Drug uptake in [6] stood at 0.479 % ID/g; in the data set with Lung [7], 2.11 % ID/g; in the data set on Blood [8] it was 0.42 % ID/g; with Kidney [9], 2.01 % ID/g; in the data set with Lung [10], 2.65 % ID/g; with Muscle tissue [11], 0.36 % ID/g. The Drug uptake is 1.55 % ID/g in the data set on Spleen [12], 2.58 % ID/g in the data set with Kidney [13], 1.33 % ID/g with Spleen [14] and 55.3 % ID/g in the data set with Liver [15]. For the same molecule, the “fold change (FC)” value with Mus musculus worked out at 2.
